Assay: Cytotoxicity against rat 9LSF cells at 10 uM after 48 hrs by colony formation assay relative to DMAPT
Type: functional
Procedure, shortened: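 9L-SF rat gliosarcoma cells in DMEM/F12 with 10% iron-supplemented calf serum were treated at 50% confluence for 48 h (0.3-20 μM; DMSO <0.1%, DMAPT in saline). Cells were rinsed, trypsinized, counted and seeded for colonies, with irradiated feeders when seeding was below 2,000 cells/cm2. Survival was normalized to control plating efficiency and compared with DMAPT at 10 μM. Treatments in triplicate.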

C=C1C(=O)O[C@H]2[C@H]1CC/C(COC(=O)NCCCCCCCCNC(=O)OC/C1=C/CC[C@@]3(C)O[C@H]3[C@H]3OC(=O)C(=C)[C@@H]3CC1)=C\CC[C@@]1(C)O[C@@H]21
fold change (FC): 303
